Measured values taken from ChEMBL document CHEMBL1148687, “Identification of a novel 4-aminomethylpiperidine class of M3 muscarinic receptor antagonists and structural insight into their M3 selectivity” (J Med Chem, 2006).

What was measured:
Format in all cases: cell-based
[1] = target: T1, Muscarinic acetylcholine receptor M3 (Homo sapiens, UniProt P20309); test: Inhibition of [3H]NMS binding to human cloned M3 receptor expressed in CHO cells at 1 uM
Target sequence in this assay (P20309 whole entry, looked up): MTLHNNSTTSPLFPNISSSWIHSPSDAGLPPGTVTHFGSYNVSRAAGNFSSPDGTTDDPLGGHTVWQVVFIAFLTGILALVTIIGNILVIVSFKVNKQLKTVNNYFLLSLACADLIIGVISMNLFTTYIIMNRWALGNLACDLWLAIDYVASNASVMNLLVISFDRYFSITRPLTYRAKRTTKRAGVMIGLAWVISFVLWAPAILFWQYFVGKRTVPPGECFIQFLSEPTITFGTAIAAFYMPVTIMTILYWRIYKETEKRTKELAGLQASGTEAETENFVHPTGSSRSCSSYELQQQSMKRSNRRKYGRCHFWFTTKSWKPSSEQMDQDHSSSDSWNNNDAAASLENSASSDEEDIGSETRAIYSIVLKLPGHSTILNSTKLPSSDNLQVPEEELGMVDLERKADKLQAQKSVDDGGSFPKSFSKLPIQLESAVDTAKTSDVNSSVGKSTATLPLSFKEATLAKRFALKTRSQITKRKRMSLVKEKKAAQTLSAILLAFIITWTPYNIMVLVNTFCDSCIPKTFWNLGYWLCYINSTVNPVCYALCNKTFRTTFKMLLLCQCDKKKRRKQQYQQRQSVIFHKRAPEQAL

[2] = target: T2, Muscarinic acetylcholine receptor M1 (Homo sapiens, UniProt P11229); test: Inhibition of [3H]NMS binding to human cloned M1 receptor expressed in CHO cells
T2 sequence (P11229 whole entry): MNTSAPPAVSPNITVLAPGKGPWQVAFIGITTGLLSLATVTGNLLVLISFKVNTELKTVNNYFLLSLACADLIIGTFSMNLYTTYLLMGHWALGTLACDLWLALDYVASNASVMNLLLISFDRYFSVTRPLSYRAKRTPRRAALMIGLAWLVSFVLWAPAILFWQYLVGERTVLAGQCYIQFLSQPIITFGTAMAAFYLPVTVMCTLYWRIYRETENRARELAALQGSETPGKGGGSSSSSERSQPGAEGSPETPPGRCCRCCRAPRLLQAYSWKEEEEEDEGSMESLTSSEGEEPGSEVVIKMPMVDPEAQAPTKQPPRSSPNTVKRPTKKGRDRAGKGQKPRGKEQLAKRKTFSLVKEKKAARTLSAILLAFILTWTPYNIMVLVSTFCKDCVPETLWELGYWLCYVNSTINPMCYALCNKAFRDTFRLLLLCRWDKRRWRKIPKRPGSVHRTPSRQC
How it was run: (§1)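 Competition against specific [3H]-NMS binding on membranes of CHO cells expressing cloned human receptor subtypes. Assay buffer 50 mM Tris-HCl, 10 mM MgCl2, 1 mM EDTA, pH 7.4, highest final concentration 10 µM.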

[3] = target: T3, Muscarinic acetylcholine receptor M4 (Homo sapiens, UniProt P08173); test: Inhibition of [3H]NMS binding to human cloned M4 receptor expressed in CHO cells; how it was run: as §1
T3 sequence (P08173 whole entry): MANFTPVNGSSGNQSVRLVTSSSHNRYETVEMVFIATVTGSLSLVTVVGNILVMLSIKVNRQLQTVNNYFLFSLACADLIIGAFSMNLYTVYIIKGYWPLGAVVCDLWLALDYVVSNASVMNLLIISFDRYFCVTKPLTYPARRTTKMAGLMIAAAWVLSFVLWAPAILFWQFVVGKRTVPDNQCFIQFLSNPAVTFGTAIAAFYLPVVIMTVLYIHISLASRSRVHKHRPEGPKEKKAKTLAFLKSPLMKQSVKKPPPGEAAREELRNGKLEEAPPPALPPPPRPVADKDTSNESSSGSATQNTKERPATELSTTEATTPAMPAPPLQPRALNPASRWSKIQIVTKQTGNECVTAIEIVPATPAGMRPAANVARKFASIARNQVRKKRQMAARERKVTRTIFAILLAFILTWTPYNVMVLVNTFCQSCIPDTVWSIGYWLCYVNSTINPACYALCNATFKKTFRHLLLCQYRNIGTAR

[4] = target: T1, Muscarinic acetylcholine receptor M3; test: Inhibition of [3H]NMS binding to human cloned M3 receptor expressed in CHO cells; how it was run: as §1
Target sequence in this assay (P20309 whole entry): as the sequence (P20309 whole entry, looked up) above

[5] = target: T4, Muscarinic acetylcholine receptor M5 (Homo sapiens, UniProt P08912); test: Inhibition of [3H]NMS binding to human cloned M5 receptor expressed in CHO cells; how it was run: as §1
T4 sequence (P08912 whole entry): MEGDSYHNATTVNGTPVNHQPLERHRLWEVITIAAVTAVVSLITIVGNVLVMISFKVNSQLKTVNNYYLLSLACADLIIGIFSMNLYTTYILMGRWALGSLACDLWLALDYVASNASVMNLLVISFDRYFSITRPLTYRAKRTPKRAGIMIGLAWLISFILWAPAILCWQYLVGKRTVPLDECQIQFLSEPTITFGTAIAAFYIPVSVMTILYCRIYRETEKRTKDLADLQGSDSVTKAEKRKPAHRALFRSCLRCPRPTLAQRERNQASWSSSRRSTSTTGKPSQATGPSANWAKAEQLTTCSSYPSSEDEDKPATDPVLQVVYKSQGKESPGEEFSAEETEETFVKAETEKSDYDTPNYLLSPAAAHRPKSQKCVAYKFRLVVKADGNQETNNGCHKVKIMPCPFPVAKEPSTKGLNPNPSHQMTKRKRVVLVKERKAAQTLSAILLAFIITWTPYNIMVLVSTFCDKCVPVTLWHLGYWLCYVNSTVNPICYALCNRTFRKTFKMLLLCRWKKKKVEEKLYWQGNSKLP

## NC1CCN(C(=O)[C@H]2CCCN2C(=O)[C@@H]2CCCN2C(=O)CC(c2ccccc2)(c2ccccc2)c2ccccc2)C1 (some centres undefined)
[1]
  inhibition: 0%

## CCN1CCC(CNC(=O)[C@H]2CCCN2C(=O)[C@@H]2C[C@@H](O)CN2C(=O)CC(c2ccc(F)cc2)(c2ccc(F)cc2)c2ccc(F)cc2)CC1
[2]
  Ki: 580 nM
[3]
  Ki: 92 nM
[4]
  Ki: 0.92 nM
[5]
  Ki: 2800 nM

## O=C(NCC1CCNCC1)[C@H]1CCCN1C(=O)[C@@H]1C[C@@H](O)CN1C(=O)CC(c1ccccc1)(c1ccccc1)c1ccccc1
[2]
  Ki: 1800 nM
[3]
  Ki: 480 nM
[4]
  Ki: 4.2 nM
[5]
  Ki: > 5100 nM

## O=C(NCC1CCNCC1)[C@H]1CCCN1C(=O)[C@@H]1CCCN1C(=O)CC(c1ccccc1)(c1ccccc1)c1ccccc1
[1]
  inhibition: 82%
[4]
  Ki: 49 nM

## O=C(NC1CCNC1)[C@H]1CCCN1C(=O)[C@@H]1CCCN1C(=O)CC(c1ccccc1)(c1ccccc1)c1ccccc1 (some centres undefined)
[1]
  inhibition: -4%

## NC1CCC(NC(=O)[C@H]2CCCN2C(=O)[C@@H]2CCCN2C(=O)CC(c2ccccc2)(c2ccccc2)c2ccccc2)CC1 (some centres undefined)
[1]
  inhibition: -7%

## O=C(NCC1CCNC1)[C@H]1CCCN1C(=O)[C@@H]1CCCN1C(=O)CC(c1ccccc1)(c1ccccc1)c1ccccc1 (some centres undefined)
[1]
  inhibition: 33%

## O=C([C@H]1CCCN1C(=O)[C@@H]1CCCN1C(=O)CC(c1ccccc1)(c1ccccc1)c1ccccc1)N1CCCNC1
[1]
  inhibition: 12%

## O=C(NCCC1CCNCC1)[C@H]1CCCN1C(=O)[C@@H]1C[C@@H](O)CN1C(=O)CC(c1ccc(F)cc1)(c1ccc(F)cc1)c1ccc(F)cc1
[2]
  Ki: 300 nM
[3]
  Ki: 29 nM
[4]
  Ki: 0.48 nM
[5]
  Ki: 1700 nM

## Nc1cccc(NC(=O)[C@H]2CCCN2C(=O)[C@@H]2CCCN2C(=O)CC(c2ccccc2)(c2ccccc2)c2ccccc2)c1
[1]
  inhibition: 0%

## O=C(NCC1CCN(CC2CCCC2)CC1)[C@H]1CCCN1C(=O)[C@@H]1C[C@@H](O)CN1C(=O)CC(c1ccc(F)cc1)(c1ccc(F)cc1)c1ccc(F)cc1
[2]
  Ki: 71 nM
[3]
  Ki: 11 nM
[4]
  Ki: 0.19 nM
[5]
  Ki: 940 nM

## NCC1CCCN(C(=O)[C@H]2CCCN2C(=O)[C@@H]2CCCN2C(=O)CC(c2ccccc2)(c2ccccc2)c2ccccc2)C1 (some centres undefined)
[1]
  inhibition: 32%

## O=C(NC[C@@H]1CCCNC1)[C@H]1CCCN1C(=O)[C@@H]1C[C@@H](O)CN1C(=O)CC(c1ccc(Cl)cc1)(c1ccc(Cl)cc1)c1ccc(Cl)cc1
[2]
  Ki: 460 nM
[3]
  Ki: 120 nM
[4]
  Ki: 1.6 nM
[5]
  Ki: 2700 nM

## NCc1ccc(NC(=O)[C@H]2CCCN2C(=O)[C@@H]2CCCN2C(=O)CC(c2ccccc2)(c2ccccc2)c2ccccc2)cc1
[1]
  inhibition: 9%

## NCc1cccc(NC(=O)[C@H]2CCCN2C(=O)[C@@H]2CCCN2C(=O)CC(c2ccccc2)(c2ccccc2)c2ccccc2)c1
[1]
  inhibition: 12%

## CN1CCC(CNC(=O)[C@H]2CCCN2C(=O)[C@@H]2C[C@@H](O)CN2C(=O)CC(c2ccc(F)cc2)(c2ccc(F)cc2)c2ccc(F)cc2)CC1
[2]
  Ki: 270 nM
[3]
  Ki: 41 nM
[4]
  Ki: 0.51 nM
[5]
  Ki: 1600 nM

## Nc1cccc(CNC(=O)[C@H]2CCCN2C(=O)[C@@H]2CCCN2C(=O)CC(c2ccccc2)(c2ccccc2)c2ccccc2)c1
[1]
  inhibition: 6%

## O=C(NC[C@@H]1CCCNC1)[C@H]1CCCN1C(=O)[C@@H]1C[C@@H](O)CN1C(=O)CC(c1ccc(F)cc1)(c1ccc(F)cc1)c1ccc(F)cc1
[2]
  Ki: 300 nM
[3]
  Ki: 39 nM
[4]
  Ki: 0.39 nM
[5]
  Ki: 1700 nM

## O=C([C@H]1CCCN1C(=O)[C@@H]1CCCN1C(=O)CC(c1ccccc1)(c1ccccc1)c1ccccc1)N1CC2CNCC2C1 (some centres undefined)
[1]
  inhibition: 7%

## Nc1ccccc1CNC(=O)[C@H]1CCCN1C(=O)[C@@H]1CCCN1C(=O)CC(c1ccccc1)(c1ccccc1)c1ccccc1 (stereo in doubt; 46)
[1]
  inhibition: 10%

## NCCNC(=O)[C@H]1CCCN1C(=O)[C@@H]1CCCN1C(=O)CC(c1ccccc1)(c1ccccc1)c1ccccc1
[1]
  inhibition: -4%

## NCC1CCN(C(=O)[C@H]2CCCN2C(=O)[C@@H]2CCCN2C(=O)CC(c2ccccc2)(c2ccccc2)c2ccccc2)C1 (some centres undefined)
[1]
  inhibition: 7%

## O=C(NC[C@@H]1CCCNC1)[C@H]1CCCN1C(=O)[C@@H]1CCCN1C(=O)CC(c1ccccc1)(c1ccccc1)c1ccccc1
[1]
  inhibition: 91%
[4]
  Ki: 23 nM

## NCC1CCCCN1C(=O)[C@H]1CCCN1C(=O)[C@@H]1CCCN1C(=O)CC(c1ccccc1)(c1ccccc1)c1ccccc1 (some centres undefined)
[1]
  inhibition: 5%

## O=C([C@H]1CCCN1C(=O)[C@@H]1CCCN1C(=O)CC(c1ccccc1)(c1ccccc1)c1ccccc1)N1CCNCC1
[1]
  inhibition: 12%

## Nc1ccc(CNC(=O)[C@H]2CCCN2C(=O)[C@@H]2CCCN2C(=O)CC(c2ccccc2)(c2ccccc2)c2ccccc2)cc1
[1]
  inhibition: 6%

## O=C(NCC1CCNCC1)[C@H]1CCCN1C(=O)[C@@H]1C[C@@H](O)CN1C(=O)CC(c1ccc(Cl)cc1)(c1ccc(Cl)cc1)c1ccc(Cl)cc1
[2]
  Ki: 93 nM
[3]
  Ki: 53 nM
[4]
  Ki: 0.39 nM
[5]
  Ki: 2500 nM

## NC1CCCC(NC(=O)[C@H]2CCCN2C(=O)[C@@H]2CCCN2C(=O)CC(c2ccccc2)(c2ccccc2)c2ccccc2)C1 (some centres undefined)
[1]
  inhibition: 59%
[4]
  Ki: 170 nM

## NC1CCCN(C(=O)[C@H]2CCCN2C(=O)[C@@H]2CCCN2C(=O)CC(c2ccccc2)(c2ccccc2)c2ccccc2)C1 (some centres undefined)
[1]
  inhibition: 22%

## O=C([C@H]1CCCN1C(=O)[C@@H]1CCCN1C(=O)CC(c1ccccc1)(c1ccccc1)c1ccccc1)N1CCCNCC1
[1]
  inhibition: -2%

## O=C(NCC1CCCCN1)[C@H]1CCCN1C(=O)[C@@H]1CCCN1C(=O)CC(c1ccccc1)(c1ccccc1)c1ccccc1 (some centres undefined)
[1]
  inhibition: 28%

## O=C(NCC1CCN(C2CCCC2)CC1)[C@H]1CCCN1C(=O)[C@@H]1C[C@@H](O)CN1C(=O)CC(c1ccc(F)cc1)(c1ccc(F)cc1)c1ccc(F)cc1
[2]
  Ki: 210 nM
[3]
  Ki: 48 nM
[4]
  Ki: 0.51 nM
[5]
  Ki: 3200 nM

## O=C(NCC1CCN(CC2CCC2)CC1)[C@H]1CCCN1C(=O)[C@@H]1C[C@@H](O)CN1C(=O)CC(c1ccc(F)cc1)(c1ccc(F)cc1)c1ccc(F)cc1
[2]
  Ki: 220 nM
[3]
  Ki: 31 nM
[4]
  Ki: 0.53 nM
[5]
  Ki: 3100 nM

## Nc1ccccc1CNC(=O)[C@H]1CCCN1C(=O)[C@@H]1CCCN1C(=O)CC(c1ccccc1)(c1ccccc1)c1ccccc1 (stereo in doubt; 45)
[1]
  inhibition: 5%

## Nc1ccccc1NC(=O)[C@H]1CCCN1C(=O)[C@@H]1CCCN1C(=O)CC(c1ccccc1)(c1ccccc1)c1ccccc1
[1]
  inhibition: 11%

## N[C@H]1CCCC[C@@H]1NC(=O)[C@H]1CCCN1C(=O)[C@@H]1CCCN1C(=O)CC(c1ccccc1)(c1ccccc1)c1ccccc1
[1]
  inhibition: 80%
[4]
  Ki: 48 nM

## Nc1ccc(NC(=O)[C@H]2CCCN2C(=O)[C@@H]2CCCN2C(=O)CC(c2ccccc2)(c2ccccc2)c2ccccc2)cc1
[1]
  inhibition: 8%

## NCCCNC(=O)[C@H]1CCCN1C(=O)[C@@H]1CCCN1C(=O)CC(c1ccccc1)(c1ccccc1)c1ccccc1
[1]
  inhibition: 2%

## O=C([C@H]1CCCN1C(=O)[C@@H]1CCCN1C(=O)CC(c1ccccc1)(c1ccccc1)c1ccccc1)N1CCC2NCCC21 (some centres undefined)
[1]
  inhibition: 7%

## O=C(NCCC1CCNCC1)[C@H]1CCCN1C(=O)[C@@H]1CCCN1C(=O)CC(c1ccccc1)(c1ccccc1)c1ccccc1
[1]
  inhibition: 88%
[4]
  Ki: 29 nM

## O=C(NC1CCNCC1)[C@H]1CCCN1C(=O)[C@@H]1CCCN1C(=O)CC(c1ccccc1)(c1ccccc1)c1ccccc1
[1]
  inhibition: 4%

## NCC1CCN(C(=O)[C@H]2CCCN2C(=O)[C@@H]2CCCN2C(=O)CC(c2ccccc2)(c2ccccc2)c2ccccc2)CC1
[1]
  inhibition: 59%
[4]
  Ki: 150 nM

## N[C@@H]1CCCC[C@@H]1NC(=O)[C@H]1CCCN1C(=O)[C@@H]1CCCN1C(=O)CC(c1ccccc1)(c1ccccc1)c1ccccc1
[1]
  inhibition: 40%
